Test results: ChEMBL document CHEMBL1140729, “Synthesis and evaluation of 2'-hydroxyethyl trans-apovincaminate derivatives as antioxidant and cognitive enhancer agents” (J Med Chem, 2008)
Active and inactive are the calls of the source. The rule behind the calls is not given here.

Experiments:
[1] = system: Brain; test: Inhibition of Fe2+-induced lipid peroxidation in rat brain homogenate; type: functional, tissue-based
Outline: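 Whole rat brain homogenized in 9 vol ice-cold Krebs-Ringer/15 mM HEPES pH 7.4 with glucose, used fresh at 10 mg protein/ml. Preincubated with compound 20 min at 37 °C. LPO started with ferrous ammonium sulfate (200 µM Fe²⁺), run 20 min, stopped with TCA/HCl. TBA added to supernatant, boiled 20 min, OD read at 535 nm. IC50 obtained by sigmoid fit of 6–9 concentrations, triplicates.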

[2] = species: Rattus norvegicus; test: Inhibition of […] lipid peroxidation in rat brain microsome; type: functional
Outline: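 Rat brain microsomes (78000 g pellet) in KCl at 0.2 mg protein per ml. Medium: 50 mM Tris-HCl pH 6.8, 0.2 mM FeCl3, 1 mM KH2PO4, 0.5 mM ADP, preincubated 20 min at 37 °C ± compound. LPO started with 0.4 mM NADPH, run 20 min, stopped with TCA/HCl. TBA boiled 10 min, OD read at 535 nm. IC50 obtained by sigmoid fit of 7–9 concentrations, triplicates.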

[3] = system: Rattus norvegicus; test: Protective effect against diazepam-induced learning-deficit in Wistar rat at 5 mg/kg, po by water labyrinth test; type: functional
Outline: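 Male Wistar rats, 200–220 g, 10 per group. Diazepam 5 mg/kg i.p. in 5% Tween 80, given 30 min before the first swim. Compound given orally at 5 mg/kg 1 h before the first daily trial. Four-day water-labyrinth task with three choice points in water at 24 °C: one pretraining day, then three trials per day. Directional turning errors counted, 12 if the platform was not found in 5 min. Percent restoration calculated; ANOVA with Duncan test.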

[4] = system: Mus musculus; test: Inhibition of diazepam-induced amnesia in NMRI mouse at 10 mg/kg, po by one-trial passive avoidance test; type: functional
Outline: (§1)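 Male NMRI mice, 25–28 g, 10 per group. Anterograde amnesia induced by diazepam 3 mg/kg i.p. 30 min before the acquisition trial. Test compound given orally (0.1 or 10 mg/kg) 1 h before acquisition. Readout is latency to enter the dark chamber. Percent restoration P% = (T_treated+DIA − T_placebo+DIA)/(T_placebo − T_placebo+DIA) × 100.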

[5] = system: Mus musculus; test: Inhibition of diazepam-induced amnesia in NMRI mouse at 0.1 mg/kg, po by one-trial passive avoidance test; type: functional; outline: as §1
[6] = system: Mus musculus; test: Effect on memory improvement in NMRI mouse at 10 mg/kg by passive avoidance test; type: functional, organism-based; parameters: dose 10 mg/kg; outline: as §1

Compound | IC50 [1] [µM] | IC50 [2] [µM] | Activity [3] [%] | inhibition in vivo at 10 mg/kg [4] [%] | inhibition in vivo at 0.1 mg/kg [5] [%] | Activity [6]
CCOC(=O)C1=C[C@]2(CC)CCCN3CCc4c(n1c1ccccc41)[C@H]32 | 14.4 | 3.5 | – | – | – | –
CC[C@@]12C=C(C(=O)OCCO)n3c4c(c5ccccc53)CCN(CCC1)[C@H]42 | – | > 30 | 80.3 | – | – | –
Cc1c(C)c2c(c(C)c1O)CCC(C)(CCCC(C)CCCC(C)CCCC(C)C)O2 (racemic) [alpha-TOCHOPHEROL] | 35.7 | 273 | – | – | – | –
O=c1c(O)c(-c2ccc(O)c(O)c2)oc2cc(O)cc(O)c12 [QUERCETIN] | 10.7 | 8.5 | – | – | – | –
CC[C@@]12C=C(C(=O)O)n3c4c(c5ccccc53)CCN(CCC1)[C@H]42 | – | – | 66.7 | – | – | –
CC[C@@]12C=C(C(=O)OCCO)n3c4c(c5ccccc53)CCN(CCC1)[C@@H]42 | 13.7 | 7 | 81.1 | 65 | 74 | Active
CC[C@@]12C=C(C(=O)OCCOC(=O)c3ccccc3)n3c4c(c5ccccc53)CCN(CCC1)[C@@H]42 | 18.2 | 3.8 | – | 0 | 0 | –
CCC(=O)OCCOC(=O)C1=C[C@@]2(CC)CCCN3CCc4c(n1c1ccccc41)[C@@H]32 | 15.8 | 4.4 | – | 24 | 64 | –
CCC(=O)OCCOC(=O)C1=C[C@]2(CC)CCCN3CCc4c(n1c1ccccc41)[C@H]32 | 21 | 5 | – | 4 | 16 | –
CC[C@@]12C=C(C(=O)OCCOC(C)=O)n3c4c(c5ccccc53)CCN(CCC1)[C@@H]42 | 9.8 | 3.6 | – | 100 | 79 | Active
COC1=C(OC)C(=O)C(CCCCCCCCCCO)=C(C)C1=O [IDEBENONE] | 31.5 | 1.3 | – | – | – | –
CCOC(=O)C1=C[C@]2(CC)CCCN3CCc4c(n1c1ccccc41)[C@@H]32 [VINPOCETINE] | 209 | 137 | 56.6 | 100 | 0 | –
CC[C@]12C=C(C(=O)OCCO)n3c4c(c5ccccc53)CCN(CCC1)[C@H]42 | 13.6 | 9.1 | – | 56 | 50 | Active
CCOC(=O)C1=C[C@@]2(CC)CCCN3CCc4c(n1c1ccccc41)[C@@H]32 | 13.4 | 3 | – | – | – | –
CC[C@]12C=C(C(=O)OCCOC(=O)c3ccc(Cl)cc3)n3c4c(c5ccccc53)CCN(CCC1)[C@H]42 | 15.7 | 2.7 | – | – | – | –
CC[C@]12C=C(C(=O)O)n3c4c(c5ccccc53)CCN(CCC1)[C@H]42 | 258 | > 300 | – | – | – | –
CC[C@@]12C=C(C(=O)[O-])n3c4c(c5ccccc53)CCN(CCC1)[C@@H]42.[Na+] | 238 | > 300 | 71.3 | – | – | –
Cc1cc(C(C)(C)C)c(O)c(C(C)(C)C)c1 [BUTYLATED HYDROXYTOLUENE] | 6.2 | 3.2 | – | – | – | –
CC[C@]12C=C(C(=O)OCCOC(=O)c3ccccc3)n3c4c(c5ccccc53)CCN(CCC1)[C@H]42 | 14.8 | 3.4 | – | 16 | 23 | –
CC[C@]12C=C(C(=O)OCCOC(C)=O)n3c4c(c5ccccc53)CCN(CCC1)[C@H]42 | 15.2 | 3.8 | – | 44 | 72 | Active
CC[C@@]12C=C(C(=O)OCCOC(=O)c3ccc(Cl)cc3)n3c4c(c5ccccc53)CCN(CCC1)[C@@H]42 | 14.6 | 2.7 | – | 15 | 3 | –
